Screens: PubChem, The Scripps Research Institute Molecular Screening Center
An excerpt weighted towards active compounds, which were near 2.6% of everything screened.
TCR-CD3 inh = inhibitors of human TCR-CD3 interaction, primary screen, biochemical, fluorescence, TAMRA-labeled TCR probe | T-cell receptor (TCR) | inhibition, % at 9.4 µM | actives 0.37% (n = 360,000) | AID 651800, 2012; in the data active = inhibition above about 19%;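 note: recombinant mutant TCR 2C K166C tagged with TAMRA read by polarization; 0% = receptor in buffer alone and 100% = receptor with positive control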
SIAE inh = human SIAE inhibitors, primary screen, biochemical, fluorescence polarization, FP-Rh probe, 1536-well HTS. SIAE FP-Rh probe binding. inhibition, % at 9.66 µM. actives 0.69% (n = 370,000);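 active = inhibition above a cutoff: mean of compounds within the control limits plus 3 SD of those, cut at about 17% in these data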;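 note: 0% = plate median of compound wells and 100% = probe without SIAE protein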
Target sequence (Q9HAT2 whole entry, looked up): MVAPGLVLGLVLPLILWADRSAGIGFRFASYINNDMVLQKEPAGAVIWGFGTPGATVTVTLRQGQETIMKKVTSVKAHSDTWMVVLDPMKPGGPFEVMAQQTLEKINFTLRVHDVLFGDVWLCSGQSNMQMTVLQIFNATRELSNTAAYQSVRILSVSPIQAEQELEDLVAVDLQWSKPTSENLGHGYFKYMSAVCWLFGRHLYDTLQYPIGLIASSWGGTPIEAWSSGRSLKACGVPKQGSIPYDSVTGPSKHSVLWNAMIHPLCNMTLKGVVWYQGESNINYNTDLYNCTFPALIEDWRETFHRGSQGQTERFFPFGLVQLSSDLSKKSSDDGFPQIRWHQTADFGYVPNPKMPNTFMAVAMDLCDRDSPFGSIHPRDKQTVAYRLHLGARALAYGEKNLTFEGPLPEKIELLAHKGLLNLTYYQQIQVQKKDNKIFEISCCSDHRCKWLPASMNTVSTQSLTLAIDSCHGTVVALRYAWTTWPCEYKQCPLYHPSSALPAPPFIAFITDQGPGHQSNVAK
HTRA1 inh = HTRA1 serine protease inhibitors, primary screen, biochemical, fluorescence polarization, HTS; actives 0.5% (n = 340,000); Q92743; recombinant HTRA1, FP-rhodamine activity-based probe; AID 504803, 2011; inhibition, % at 5.96 µM; in the data active = inhibition above about 36%;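 note: 0% = enzyme with DMSO and 100% = wells lacking enzyme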
ABHD4 inh = ABHD4 inhibitors, primary screen, biochemical, fluorescence polarization, mouse | actives 0.54% (n = 370,000) | purified mABHD4, FP-Rh probe fluorescence polarization | (Lyso)-N-acylphosphatidylethanolamine lipase (Mus musculus), Q8VD66 | inhibition, % at 8.92 µM;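 active = inhibition exceeding the mean over every tested compound plus 3 SD, cut at about 30% in these data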;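 note: 0% = plate median of compound wells and 100% = S159A mutant with DMSO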
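Assay system: mABHD4 protein; medium: HEPES pH 7.0, NaCl, Pluronic buffer; dosing: 8.92 µM, single dose; schedule: 45 min + 60 min at 25 °C; signal: FP readout, ex 525 nm / em 598 nm; read-out: normalized percent inhibition of probe labeling; repeats: single replicate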
PRMT1 FP inh = PRMT1 methyltransferase inhibitors, primary screen, biochemical, fluorescence polarization; inhibition, % at 2.79 µM; actives 1.3% (n = 370,000); AID 652257, 2013; recombinant PRMT1, activity-based probe fluorescence polarization;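 active = inhibition above about 21% made by adding two undisclosed values, limit read from the data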
PRMT1 confirm = PRMT1 methyltransferase inhibitors, confirmation, biochemical, fluorescence polarization, triplicate; shares compounds with PRMT1 FP inh; recombinant His-PRMT1, activity-based probe fluorescence polarization; inhibition, % at 2.79 µM; actives 42% (n = 3,300);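 active = mean inhibition across replicates above the hit cutoff derived for the earlier primary screen, cut at about 22% in these data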
Numbers without * were called inactive.

What do the screens show for `C[C@@H]1CN([C@@H](C)CO)C(=O)Cc2cc(NC(=O)Nc3ccc4c(c3)OCO4)ccc2O[C@@H]1CN(C)C(=O)NC1CCCCC1`?
TCR-CD3 inh: 5; SIAE inh: 4; HTRA1 inh: 10; ABHD4 inh: 5; PRMT1 FP inh: 1

What do the screens show for `O=Cc1ccc(O)c(O)c1`?
TCR-CD3 inh: -7; SIAE inh: 2; HTRA1 inh: 2; ABHD4 inh: 4; PRMT1 FP inh: -3

What do the screens show for `Cc1ccc(C(=O)/C=C/c2ccc(-c3ccc(C)cc3)o2)cc1`?
TCR-CD3 inh: 2; SIAE inh: -2; HTRA1 inh: -11; ABHD4 inh: 2; PRMT1 FP inh: 50*; PRMT1 confirm: 6

How did CCN1C(=O)[C@H]2[C@H]3CN=C(SCC(=O)c4ccccc4)N3[C@@](CC)(C(=O)OC)[C@H]2C1=O do in these assays?
TCR-CD3 inh: -7; SIAE inh: 3; HTRA1 inh: 0; ABHD4 inh: 1; PRMT1 FP inh: 69*; PRMT1 confirm: 44*

What do the screens show for `COc1ccc(CCN2C(=O)CC(NCCc3ccc(S(N)(=O)=O)cc3)C2=O)cc1OC` (stereo unspecified)?
TCR-CD3 inh: 5; SIAE inh: 7; HTRA1 inh: 1; ABHD4 inh: -3; PRMT1 FP inh: 42*; PRMT1 confirm: 1

Results for CC(C)(C)Sc1ccc(N)nc1 ?
TCR-CD3 inh: -6; SIAE inh: -1; HTRA1 inh: -1; ABHD4 inh: -6; PRMT1 FP inh: 36*; PRMT1 confirm: 2

How did CCN(CC)CCn1c2ccccc2c2n[nH]c(=S)nc21 do in these assays?
TCR-CD3 inh: 4; SIAE inh: 3; HTRA1 inh: 10; ABHD4 inh: -5; PRMT1 FP inh: 85*; PRMT1 confirm: 58*

What do the screens show for `CC(C)NC(=O)Cn1c(SCC(=O)c2ccc(F)cc2)nc2ccccc21`?
TCR-CD3 inh: 8; SIAE inh: -1; HTRA1 inh: -8; ABHD4 inh: 6; PRMT1 FP inh: 62*; PRMT1 confirm: 5

Results for COc1cc(N=c2ssnc2Cl)c(OC)cc1Cl ?
TCR-CD3 inh: -2; SIAE inh: 16; HTRA1 inh: 6; ABHD4 inh: 11; PRMT1 FP inh: 94*; PRMT1 confirm: 91*

What do the screens show for `NC(=O)C1CCN(C2CC(=O)N(Cc3ccc(N4CCCC4=O)cc3)C2=O)CC1` (stereo unspecified)?
TCR-CD3 inh: -2; SIAE inh: 3; HTRA1 inh: -2; ABHD4 inh: 2; PRMT1 FP inh: 58*; PRMT1 confirm: 1

Results for O=C(O)CCc1ccc(-c2ccc(Br)cc2)n1CC(=O)O ?
TCR-CD3 inh: 0; SIAE inh: 1; HTRA1 inh: -8; ABHD4 inh: -3; PRMT1 FP inh: 8

How did CCCC(=O)Nc1cc(OC)c(NC(=S)Nc2cccc(C)c2)cc1OC do in these assays?
TCR-CD3 inh: 3; SIAE inh: 9; HTRA1 inh: 4; ABHD4 inh: 25; PRMT1 FP inh: 39*; PRMT1 confirm: -5

Results for Cc1ccc(/C=C/C(=O)NCc2cccs2)o1 ?
TCR-CD3 inh: -2; SIAE inh: 1; HTRA1 inh: 3; ABHD4 inh: 3; PRMT1 FP inh: 32*; PRMT1 confirm: 19

What do the screens show for `COc1ccc(CNC2CC(=O)N(C)C2=O)cc1` (stereo unspecified)?
TCR-CD3 inh: -1; SIAE inh: 1; HTRA1 inh: 4; ABHD4 inh: 6; PRMT1 FP inh: -2

What do the screens show for `O=C(NN=Cc1ccc(F)cc1)c1ccccc1NS(=O)(=O)c1cccs1`?
TCR-CD3 inh: 0; SIAE inh: 1; HTRA1 inh: 4; ABHD4 inh: 0; PRMT1 FP inh: 0

Results for CCn1c(CSc2nc3ccccc3s2)nnc1SCC(=O)c1ccc(Cl)cc1 ?
TCR-CD3 inh: -3; SIAE inh: -1; HTRA1 inh: -10; ABHD4 inh: -1; PRMT1 FP inh: 1

How did CCCCc1ccc(NC(=O)CSc2nnc(C)c(=O)n2N)cc1 do in these assays?
TCR-CD3 inh: -7; SIAE inh: 1; HTRA1 inh: -4; ABHD4 inh: -6; PRMT1 FP inh: 12

Results for O=C(COc1ccccc1F)OCC(=O)c1ccc([N+](=O)[O-])cc1 ?
TCR-CD3 inh: 6; SIAE inh: 6; HTRA1 inh: 5; ABHD4 inh: 7; PRMT1 FP inh: 46*; PRMT1 confirm: 34*

How did O=C(Nc1ccncc1)c1ccc(Cl)c(Cl)c1 do in these assays?
TCR-CD3 inh: 5; SIAE inh: 2; HTRA1 inh: -5; ABHD4 inh: -8; PRMT1 FP inh: 28*; PRMT1 confirm: -5

Results for Cc1c(CCCC(=O)O)sc(N)c1C(=O)c1cccc(C(F)(F)F)c1 ?
TCR-CD3 inh: -7; SIAE inh: -1; HTRA1 inh: 10; ABHD4 inh: 25; PRMT1 FP inh: 31*; PRMT1 confirm: 11

Results for Cc1cccc(C(C)C)c1NC(=O)COC(=O)CNS(=O)(=O)c1ccccc1 ?
TCR-CD3 inh: 1; SIAE inh: -2; HTRA1 inh: 0; ABHD4 inh: 2; PRMT1 FP inh: -1

How did CCOC(=O)C1CCCN(CC(=O)Nc2nccs2)C1 (stereo unspecified) do in these assays?
TCR-CD3 inh: 3; SIAE inh: 1; HTRA1 inh: -6; ABHD4 inh: 7; PRMT1 FP inh: -5

Results for CC(=O)/C(=N\Nc1ccccc1)Oc1ccc(Br)cc1 ?
TCR-CD3 inh: -1; SIAE inh: -1; ABHD4 inh: -4; PRMT1 FP inh: 3

What do the screens show for `COc1ccc(C(=O)CC(=O)c2ccc(C(C)(C)C)cc2)cc1`?
TCR-CD3 inh: -2; SIAE inh: -1; HTRA1 inh: 4; ABHD4 inh: -8; PRMT1 FP inh: 4

Results for COc1ccc(C(=O)N2CCCCC2c2cc(C(=O)Nc3cccc(C#N)c3)no2)cc1 (stereo unspecified) ?
TCR-CD3 inh: 11; SIAE inh: -2; ABHD4 inh: -7; PRMT1 FP inh: 2

What do the screens show for `Cc1cccc(C(=O)c2ccccc2C(=O)O)c1O`?
TCR-CD3 inh: 10; SIAE inh: 2; HTRA1 inh: 3; ABHD4 inh: 6; PRMT1 FP inh: 1
